Experimental findings from ChEMBL document CHEMBL4257576, “4-Iminooxazolidin-2-one as a Bioisostere of the Cyanohydrin Moiety: Inhibitors of Enterovirus 71 3C Protease” (J Med Chem, 2018) are described below.

Calls of active or inactive are those of the source. A value given as a limit tells only on which side of the number the result lay.

Series [1] is described as follows: Half life in human plasma by HPLC analysis. The format is ADME, cell-free. The essentials: (§1)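 Compound was incubated in human or mouse plasma and its remaining level followed over time to obtain t1/2. Each point is n = 3 with standard deviation bars.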
Series [2] in a line: Half life in ICR (CD-1) mouse plasma by HPLC analysis. The series is classed as ADME, cell-free. The essentials:
as §1

A short description of series [3]: Half life in human liver microsomes at 1 mg/ml in presence of NADPH regenerating system by HPLC analysis. The series is classed as ADME, microsome. In outline:
(§2)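 Human and mouse liver microsomes at 1.0 mg/mL. Compound disappearance was tracked over time to give half-life and intrinsic clearance (Clint, µL/min/mg). Data are the mean of triplicates with SD (n = 3).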
On the technique in general: Microsomes from liver hold many membrane-bound enzymes, among them those of drug oxidation.

A short description of series [4]: Half life in mouse liver microsomes at 1 mg/ml in presence of NADPH regenerating system by HPLC analysis. The format is ADME, microsome. In outline:
as §2

A short description of series [5]: Intrinsic clearance in human liver microsomes at 1 mg/ml in presence of NADPH regenerating system by HPLC analysis. The format is ADME, microsome. The following applies: read-out: CLH. In outline: as §2
Series [6] in a line: Intrinsic clearance in mouse liver microsomes at 1 mg/ml in presence of NADPH regenerating system by HPLC analysis. The settings on record: read-out: CLH. The series is classed as ADME, microsome. In outline:
as §2

Another series deals with Genome polyprotein (Enterovirus A71, UniProt A0A1D8D5K2). The series can be described thus: Inhibition of EV71 3C protease expressed in Escherichia coli BL21(DE3) using NMA-IEALFQGPPK(DNP)FR as substrate preincubated for 0.5 hrs followed by substrate addition by fluorescence assay. The essentials: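 Values reported as Ki (µM), each the mean of three independent experiments with SEM (n=3).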
Genome polyprotein, sequence (A0A1D8D5K2 whole entry): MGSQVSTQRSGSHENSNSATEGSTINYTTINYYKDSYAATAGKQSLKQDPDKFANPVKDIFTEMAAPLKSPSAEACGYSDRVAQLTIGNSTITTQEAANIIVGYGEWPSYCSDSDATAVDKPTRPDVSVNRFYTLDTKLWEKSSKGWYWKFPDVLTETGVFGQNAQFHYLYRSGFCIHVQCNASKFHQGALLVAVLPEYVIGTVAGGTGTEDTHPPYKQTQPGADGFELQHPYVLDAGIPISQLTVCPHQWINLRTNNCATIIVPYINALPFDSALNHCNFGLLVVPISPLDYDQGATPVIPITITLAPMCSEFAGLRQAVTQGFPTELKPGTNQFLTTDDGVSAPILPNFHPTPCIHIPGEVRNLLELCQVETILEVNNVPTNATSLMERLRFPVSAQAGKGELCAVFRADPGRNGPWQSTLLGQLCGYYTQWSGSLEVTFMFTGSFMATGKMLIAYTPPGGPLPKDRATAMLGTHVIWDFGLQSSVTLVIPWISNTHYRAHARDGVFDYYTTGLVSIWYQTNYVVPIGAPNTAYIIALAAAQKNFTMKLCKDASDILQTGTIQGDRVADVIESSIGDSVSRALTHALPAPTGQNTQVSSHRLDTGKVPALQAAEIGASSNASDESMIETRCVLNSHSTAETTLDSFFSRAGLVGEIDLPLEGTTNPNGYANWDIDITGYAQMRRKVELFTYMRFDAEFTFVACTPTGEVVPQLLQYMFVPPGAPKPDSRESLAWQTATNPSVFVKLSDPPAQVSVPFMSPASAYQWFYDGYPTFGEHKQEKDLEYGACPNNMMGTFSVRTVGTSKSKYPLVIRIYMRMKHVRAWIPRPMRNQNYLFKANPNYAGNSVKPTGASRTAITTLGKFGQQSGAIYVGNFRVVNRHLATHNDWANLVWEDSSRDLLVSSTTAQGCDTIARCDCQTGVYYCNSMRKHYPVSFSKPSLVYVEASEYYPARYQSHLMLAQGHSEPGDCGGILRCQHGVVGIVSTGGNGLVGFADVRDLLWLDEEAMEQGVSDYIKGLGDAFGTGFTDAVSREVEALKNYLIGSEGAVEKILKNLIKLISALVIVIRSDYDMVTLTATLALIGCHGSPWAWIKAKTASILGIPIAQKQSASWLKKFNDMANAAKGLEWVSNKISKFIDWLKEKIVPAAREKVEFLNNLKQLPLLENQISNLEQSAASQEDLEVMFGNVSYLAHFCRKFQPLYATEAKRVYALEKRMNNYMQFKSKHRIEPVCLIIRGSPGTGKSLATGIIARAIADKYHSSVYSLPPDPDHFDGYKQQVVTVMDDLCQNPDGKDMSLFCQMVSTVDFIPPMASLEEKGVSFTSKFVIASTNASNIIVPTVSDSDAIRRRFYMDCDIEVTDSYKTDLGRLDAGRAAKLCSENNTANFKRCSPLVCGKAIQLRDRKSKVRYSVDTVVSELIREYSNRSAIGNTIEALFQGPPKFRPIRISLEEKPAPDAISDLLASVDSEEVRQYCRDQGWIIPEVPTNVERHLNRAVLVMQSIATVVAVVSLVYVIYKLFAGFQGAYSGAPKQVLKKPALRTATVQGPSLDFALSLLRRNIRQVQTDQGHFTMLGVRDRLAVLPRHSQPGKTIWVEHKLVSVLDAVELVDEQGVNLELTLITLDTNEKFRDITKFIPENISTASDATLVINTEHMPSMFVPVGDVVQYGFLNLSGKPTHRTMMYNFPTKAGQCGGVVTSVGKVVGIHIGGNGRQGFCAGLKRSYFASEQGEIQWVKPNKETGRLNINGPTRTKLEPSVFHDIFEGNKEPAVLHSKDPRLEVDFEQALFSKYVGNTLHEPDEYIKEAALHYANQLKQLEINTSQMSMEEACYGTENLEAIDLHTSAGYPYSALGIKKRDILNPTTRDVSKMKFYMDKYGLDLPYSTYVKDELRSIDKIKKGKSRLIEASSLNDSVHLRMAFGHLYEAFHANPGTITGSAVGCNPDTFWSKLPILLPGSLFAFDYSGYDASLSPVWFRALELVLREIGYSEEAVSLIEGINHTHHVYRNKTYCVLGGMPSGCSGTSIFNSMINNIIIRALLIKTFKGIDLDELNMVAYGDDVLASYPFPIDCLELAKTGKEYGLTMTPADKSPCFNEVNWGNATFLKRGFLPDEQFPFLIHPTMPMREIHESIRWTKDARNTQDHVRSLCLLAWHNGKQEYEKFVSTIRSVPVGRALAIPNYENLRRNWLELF

The test system of a further series is Enterovirus A71. The series is described as follows: Antiviral activity against Enterovirus A71 infected in human RD cells receiving pEV71-Luc subgenomic replicon stocks from HEK-293T cells. The series is classed as functional, organism-based. The following applies: Enterovirus A. In outline:
(§3)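 Values (EC50, CC50) are the average of three independent experiments, with SEM (n = 3).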
(A replicon is a self-replicating genome or part of one, used to study replication in cells.)

For series [7], the system named is Mus musculus. The series is described as follows: AUC (0 to t) in ICR (CD-1) mouse at 20 mg/kg, iv administered as single dose by LC-MS analysis. The format is ADME, organism-based. The following applies: in vivo. In outline:
(§4)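 Male mice got a single 20 mg/kg dose, either IV or oral (PO), with separate groups for each route. Plasma concentration–time profiles were followed, and parameters were taken from mean ± SD curves (n = 3).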

In series [8] the test system is Mus musculus. The series can be described thus: Cmax in ICR (CD-1) mouse at 20 mg/kg, iv administered as single dose by LC-MS analysis. Set-up: dose 20 mg/kg, route intravenous. The settings on record: in vivo. The format is ADME, organism-based. The essentials:
as §4

Series [9] can be described thus: Tmax in ICR (CD-1) mouse at 20 mg/kg, iv administered as single dose by LC-MS analysis. The series is classed as ADME, organism-based. The settings on record: in vivo. The essentials:
as §4

Series [10] is described as follows: Half life in ICR (CD-1) mouse at 20 mg/kg, iv administered as single dose by LC-MS analysis. The series is classed as ADME, organism-based. The settings on record: in vivo. In outline:
as §4

Series [11] concerns Mus musculus. The series is described as follows: AUC (0 to t) in ICR (CD-1) mouse at 20 mg/kg, po administered as single dose by LC-MS analysis. The format is ADME, organism-based. The following applies: in vivo. In outline:
as §4

Series [12] deals with Mus musculus. The series is described as follows: Cmax in ICR (CD-1) mouse at 20 mg/kg, po administered as single dose by LC-MS analysis. The following applies: in vivo. The series is classed as ADME, organism-based. Set-up: dose 20 mg/kg, route oral. In outline:
as §4

The nature of series [13]: Tmax in ICR (CD-1) mouse at 20 mg/kg, po administered as single dose by LC-MS analysis. The format is ADME, organism-based. The settings on record: in vivo. The essentials: as §4
Series [14] can be described thus: Half life in ICR (CD-1) mouse at 20 mg/kg, po administered as single dose by LC-MS analysis. The series is classed as ADME, organism-based. The settings on record: in vivo. In outline:
as §4

A short description of series [15]: Cytotoxicity in human RD cells assessed as reduction in cell viability incubated for 24 hrs by WST1 assay. The series is classed as cell-based. The essentials:
as §3

The target in series [16] is Genome polyprotein (Enterovirus A71) (UniProt A0A1D8D5K2). The series can be described thus: Covalent binding affinity to EV71 3C protease expressed in Escherichia coli BL21(DE3) at 2 mg/ml incubated for 2 to 3 hrs and measured after trypsin digestion by LC-MS/MS analysis.
Genome polyprotein (Enterovirus A71), sequence (A0A1D8D5K2 as listed by the source): as the sequence (A0A1D8D5K2 whole entry) above

What is called half-life is the time needed for the level to fall by half in the phase considered. As usually defined, the Ki is the equilibrium dissociation constant of an inhibitor or competing ligand from its target. A higher Ki goes with a looser hold on the target. For orientation: EC50 means the concentration at which the effect is half-maximal. As a reminder, the Cmax is the highest concentration seen after dosing. Usually Tmax stands for the time at which the peak concentration occurs. The CC50 is the concentration giving 50% cytotoxicity. In the case of `CCCN1C(=N)[C@@H]([C@H](C[C@@H]2CCCNC2=O)NC(=O)[C@H](Cc2ccc(F)cc2)NC(=O)c2cc(C)on2)OC1=O`, the half-life was more than 120 min in series [1]; more than 120 min in series [2]; 40 min in [3]; 35 min in series [4]; 51 min in series [10]; 60 min in [14]. Also, the microsomal CLint in series [5] was determined as 17 µL/min/mg; in series [6] it was 20 µL/min/mg. The Ki at Genome polyprotein came to 83 nM. Moreover, a half-maximal response in the series on Enterovirus A71 (EC50) required 210 nM. Also, the AUCt in the series with Mus musculus [7] stood at 2340 ng·h/mL; with Mus musculus [11], 7.9 mg·min/mL. For the same compound, the peak concentration (Cmax) was determined as 8200 ng/mL in the series on Mus musculus [8] and 150 ng/mL in the series with Mus musculus [12]. Also, the Tmax in series [9] is 5 min; in [13], 15 min. Besides, the cytotoxic concentration (CC50) at 24 h in series [15] is more than 100000 nM. In addition, the result in series [16] was inactive.
